Activity calls are given as the source filed them. The rule behind the calls is not given here.
Columns and labels:
[1] = target: Kappa-type opioid receptor (Homo sapiens) (UniProt P41145); test: Agonist activity at kappa-opioid receptor (unknown origin) at 10 uM after 90 mins by [35S]GTPgammaS binding assay; type: functional
Procedure, shortened: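 KOR-containing membranes were incubated in duplicate with [35S]GTPγS (0.1–0.2 nM) and 10 µM peptide for 90 min at 22 °C in 50 mM HEPES, pH 7.4. Specific binding is total minus binding with 3 µM unlabeled GTPγS. Efficacy is expressed relative to the full agonist Dyn A(1-13)NH2, from at least two independent experiments.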

[2] = target: Kappa-type opioid receptor (Homo sapiens) (UniProt P41145); test: Antagonist activity at kappa-opioid receptor (unknown origin) assessed as inhibition of DynA(1-13)-induced [35S]-GTPgammaS binding after 90 mins; type: functional
Procedure, shortened: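 Antagonism was measured in a [35S]GTPγS (0.1–0.2 nM) binding assay on KOR membranes, run in duplicate for 90 min at 22 °C in 50 mM HEPES, pH 7.4, with Dyn A(1-13)NH2 as the stimulating agonist. Specific binding is total minus binding with 3 µM GTPγS. KB was derived by Schild analysis from shifts of the agonist concentration-response curve, averaged over 2–5 independent experiments, with 95% confidence intervals.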

[3] = Retention time of the compound by RP-HPLC; type: physicochemical
Procedure, shortened: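 Analytical RP-HPLC on a C18 column (5 µ, 300 Å, 4.6 × 50 mm). System 1: 5–50% acetonitrile in water, both with 0.1% TFA, over 45 min at 1 mL/min. System 2: 15–60% methanol/0.1% TFA over 45 min at 1.0 mL/min. System 3: 1–21% acetonitrile against aqueous 0.09 M TEAP, pH 2.5, over 40 min.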

Rattus norvegicus = species: Rattus norvegicus; test: Selectivity ratio, ratio of Ki for rat mu-opioid receptor to Ki for rat kappa-opioid receptor
[4] = target: Kappa-type opioid receptor (Rattus norvegicus, UniProt P34975); test: Displacement of [3H]diprenorphine from rat kappa-opioid receptor expressed in CHO cells after 90 mins by scintillation counter; type: cell-based
Chain of Kappa-type opioid receptor (P34975 whole entry): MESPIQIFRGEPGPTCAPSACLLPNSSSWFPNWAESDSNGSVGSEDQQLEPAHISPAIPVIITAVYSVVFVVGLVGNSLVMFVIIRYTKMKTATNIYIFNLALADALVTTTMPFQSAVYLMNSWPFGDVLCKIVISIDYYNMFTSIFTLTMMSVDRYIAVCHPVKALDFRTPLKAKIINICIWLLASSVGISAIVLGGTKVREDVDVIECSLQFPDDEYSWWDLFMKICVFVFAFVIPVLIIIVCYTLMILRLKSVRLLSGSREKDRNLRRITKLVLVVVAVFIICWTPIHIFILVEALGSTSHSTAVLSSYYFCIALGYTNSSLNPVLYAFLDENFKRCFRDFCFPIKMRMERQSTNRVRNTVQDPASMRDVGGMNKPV
Procedure, shortened: (§1)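 Membranes from CHO cells stably expressing cloned rat KOR or MOR were incubated in triplicate with test peptide at 0.1 nM–10 µM for 90 min at 22 °C in 50 mM Tris, pH 7.4. […] Nonspecific binding was set with 10 µM unlabeled Dyn A(1-13)NH2 (KOR) or DAMGO (MOR). Ki is the mean ± S.E.M. of at least three independent experiments.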

Mu-type opioid receptor = Mu-type opioid receptor (Rattus norvegicus, UniProt P33535); test: Displacement of [3H]DAMGO from rat mu-opioid receptor expressed in CHO cells after 90 mins by scintillation counter; type: cell-based; procedure, shortened: as §1
Chain of Mu-type opioid receptor (P33535 whole entry): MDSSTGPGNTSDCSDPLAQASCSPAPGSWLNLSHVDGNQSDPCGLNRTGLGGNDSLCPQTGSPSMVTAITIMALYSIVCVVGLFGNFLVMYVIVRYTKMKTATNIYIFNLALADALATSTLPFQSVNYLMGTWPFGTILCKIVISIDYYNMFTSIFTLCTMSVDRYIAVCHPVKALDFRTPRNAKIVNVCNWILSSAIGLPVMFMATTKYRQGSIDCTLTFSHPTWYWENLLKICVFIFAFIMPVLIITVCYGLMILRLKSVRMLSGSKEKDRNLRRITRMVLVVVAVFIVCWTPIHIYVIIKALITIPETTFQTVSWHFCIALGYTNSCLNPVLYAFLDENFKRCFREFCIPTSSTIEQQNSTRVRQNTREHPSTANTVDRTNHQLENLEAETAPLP

[5] = target: Kappa-type opioid receptor (Rattus norvegicus) (UniProt P34975); test: Displacement of [3H]diprenorphine from rat kappa-opioid receptor expressed in CHO cells after 90 mins by scintillation counter relative to zyklophin; type: cell-based
Chain of Kappa-type opioid receptor (Rattus norvegicus) (P34975 whole entry): as the sequence (P34975 whole entry) above

Chain of Kappa-type opioid receptor (Homo sapiens) (P41145 whole entry): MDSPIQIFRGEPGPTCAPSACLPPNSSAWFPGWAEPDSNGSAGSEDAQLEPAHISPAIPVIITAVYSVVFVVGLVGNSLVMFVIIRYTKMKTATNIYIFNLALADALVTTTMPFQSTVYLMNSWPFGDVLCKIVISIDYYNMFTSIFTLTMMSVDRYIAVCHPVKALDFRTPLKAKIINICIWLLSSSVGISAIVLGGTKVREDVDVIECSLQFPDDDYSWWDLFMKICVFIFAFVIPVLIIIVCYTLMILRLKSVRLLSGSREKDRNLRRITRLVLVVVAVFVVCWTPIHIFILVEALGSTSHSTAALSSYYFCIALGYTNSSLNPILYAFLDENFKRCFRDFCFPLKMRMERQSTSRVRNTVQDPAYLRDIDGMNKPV

Row | Structure (SMILES) | Activity [1] | also measured
1 | C=CCN[C@@H](Cc1ccc(O)cc1)C(=O)NCC(=O)NCC(=O)N[C@@H](Cc1ccccc1)C(=O)N[C@@H]1CC(=O)NC[C@@H](C(=O)N[C@@H](CCCNC(=N)N)C(=O)N2CCC[C@H]2C(=O)N[C@@H](CCCCN)C(N)=O)NC(=O)[C@H](CCCNC(=N)N)NC(=O)[C@H](CCCNC(=N)N)NC1=O | Active | 
2 | C[C@@H]1NC(=O)[C@H](NC(=O)[C@H](Cc2ccccc2)NC(=O)CNC(=O)CNC(=O)[C@H](Cc2ccc(O)cc2)NCc2ccccc2)CC(=O)NC[C@@H](C(=O)N[C@@H](CCCNC(=N)N)C(=O)N2CCC[C@H]2C(=O)N[C@@H](CCCCN)C(N)=O)NC(=O)[C@H](CCCNC(=N)N)NC1=O | inactive | 
3 | N=C(N)NCCC[C@@H]1NC(=O)[C@H](CCCNC(=N)N)NC(=O)[C@H](NC(=O)[C@H](Cc2ccccc2)NC(=O)CNC(=O)CNC(=O)[C@H](Cc2ccc(O)cc2)NC(=O)c2ccccc2)CC(=O)NC[C@@H](C(=O)N[C@@H](CCCNC(=N)N)C(=O)N2CCC[C@H]2C(=O)N[C@@H](CCCCN)C(N)=O)NC1=O | Active | 
4 | N=C(N)NCCC[C@@H]1NC(=O)[C@H](CCCNC(=N)N)NC(=O)[C@H](NC(=O)[C@H](Cc2ccccc2)NC(=O)CNC(=O)CNC(=O)[C@H](Cc2ccc(O)cc2)NCC2CC2)CC(=O)NC[C@@H](C(=O)N[C@@H](CCCNC(=N)N)C(=O)N2CCC[C@H]2C(=O)N[C@@H](CCCCN)C(N)=O)NC1=O | Active | 
5 | N=C(N)NCCC[C@@H]1NC(=O)[C@H](CCCNC(=N)N)NC(=O)[C@H](NC(=O)[C@H](Cc2ccccc2)NC(=O)CNC(=O)CNC(=O)[C@H](Cc2ccc(O)cc2)NCc2ccccc2)CC(=O)NCCC[C@@H](C(=O)N[C@@H](CCCNC(=N)N)C(=O)N2CCC[C@H]2C(=O)N[C@@H](CCCCN)C(N)=O)NC1=O | Active | 
6 | N=C(N)NCCC[C@@H]1NC(=O)[C@H](CCCNC(=N)N)NC(=O)[C@H](NC(=O)[C@H](Cc2ccccc2)NC(=O)CNC(=O)CNC(=O)[C@H](Cc2ccc(O)cc2)NCCc2ccccc2)CC(=O)NC[C@@H](C(=O)N[C@@H](CCCNC(=N)N)C(=O)N2CCC[C@H]2C(=O)N[C@@H](CCCCN)C(N)=O)NC1=O | Active | 
7 | CN[C@@H](Cc1ccc(O)cc1)C(=O)NCC(=O)NCC(=O)N[C@@H](Cc1ccccc1)C(=O)N[C@@H]1CC(=O)NC[C@@H](C(=O)N[C@@H](CCCNC(=N)N)C(=O)N2CCC[C@H]2C(=O)N[C@@H](CCCCN)C(N)=O)NC(=O)[C@H](CCCNC(=N)N)NC(=O)[C@H](CCCNC(=N)N)NC1=O | Active | 
8 | C[C@H](NC(=O)[C@@H]1CNC(=O)C[C@@H](NC(=O)[C@H](Cc2ccccc2)NC(=O)CNC(=O)CNC(=O)[C@H](Cc2ccc(O)cc2)NCc2ccccc2)C(=O)N[C@@H](CCCNC(=N)N)C(=O)N[C@@H](CCCNC(=N)N)C(=O)N1)C(=O)N1CCC[C@H]1C(=O)N[C@@H](CCCCN)C(N)=O | inactive | 
9 | C[C@@H]1NC(=O)[C@H](CCCNC(=N)N)NC(=O)[C@H](NC(=O)[C@H](Cc2ccccc2)NC(=O)CNC(=O)CNC(=O)[C@H](Cc2ccc(O)cc2)NCc2ccccc2)CC(=O)NCC(C(=O)N[C@@H](CCCNC(=N)N)C(=O)N2CCC[C@H]2C(=O)N[C@@H](CCCCN)C(N)=O)NC1=O (some centres undefined) | inactive | Activity [2]: inactive
10 | C[C@H](NCc1ccccc1)C(=O)NCC(=O)NCC(=O)N[C@@H](Cc1ccccc1)C(=O)N[C@@H]1CC(=O)NC[C@@H](C(=O)N[C@@H](CCCNC(=N)N)C(=O)N2CCC[C@H]2C(=O)N[C@@H](CCCCN)C(N)=O)NC(=O)[C@H](CCCNC(=N)N)NC(=O)[C@H](CCCNC(=N)N)NC1=O | inactive | 
11 | N=C(N)NCCC[C@@H]1NC(=O)[C@H](CCCNC(=N)N)NC(=O)[C@H](NC(=O)[C@H](Cc2ccccc2)NC(=O)CNC(=O)CNC(=O)[C@@H](Cc2ccc(O)cc2)NCc2ccccc2)CC(=O)NC[C@@H](C(=O)N[C@@H](CCCNC(=N)N)C(=O)N2CCC[C@H]2C(=O)N[C@@H](CCCCN)C(N)=O)NC1=O |  | Retention_time [3]: 17.3 min
12 | CC[C@H](C)[C@H](NC(=O)[C@H](CCCNC(=N)N)NC(=O)[C@H](CCCNC(=N)N)NC(=O)[C@@H](CC(N)=O)NC(=O)[C@H](Cc1ccccc1)NC(=O)CNC(=O)CNC(=O)[C@H](Cc1ccc(O)cc1)NCc1ccccc1)C(=O)N[C@@H](CCCNC(=N)N)C(=O)N1CCC[C@H]1C(=O)N[C@@H](CCCCN)C(N)=O |  | Ratio Ki (Rattus norvegicus): 6; Ki [4]: 412 nM; Ki (Mu-type opioid receptor): 2440 nM; fold change (FC) [5]: 0.23
13 | C[C@H](NC(=O)CNC(=O)CNC(=O)[C@H](Cc1ccc(O)cc1)NCc1ccccc1)C(=O)N[C@@H]1CC(=O)NC[C@@H](C(=O)N[C@@H](CCCNC(=N)N)C(=O)N2CCC[C@H]2C(=O)N[C@@H](CCCCN)C(N)=O)NC(=O)[C@H](CCCNC(=N)N)NC(=O)[C@H](CCCNC(=N)N)NC1=O | inactive | 
14 | CC1NC(=O)C[C@@H](NC(=O)[C@H](Cc2ccccc2)NC(=O)CNC(=O)CNC(=O)[C@H](Cc2ccc(O)cc2)NCc2ccccc2)C(=O)N[C@@H](CCCNC(=N)N)C(=O)N[C@@H](CCCNC(=N)N)C(=O)NC1C(=O)N[C@@H](CCCNC(=N)N)C(=O)N1CCC[C@H]1C(=O)N[C@@H](CCCCN)C(N)=O (some centres undefined) | Active | Ratio Ki (Rattus norvegicus): 8
